The source of these data is ChEMBL document CHEMBL3351385, “Synthesis and preliminary mechanistic evaluation of 5-(p-tolyl)-1-(quinolin-2-yl)pyrazole-3-carboxylic acid amides with potent antiproliferative activity on human cancer cell lines” (Eur J Med Chem, 2014).

The source made the active and inactive calls. No cut-off for these calls is given here.

Test [1] relates to MCF7. Description: Cytotoxicity against human MCF7 cells after 72 hrs by SRB assay. The class given is functional, cell-based. As to conditions: MCF7, 72 h. In short, it runs like this: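 Cells kept in DMEM with 10% FCS and penicillin/streptomycin at 37°C, 5% CO2. 2000–3000 cells/well were seeded, and medium was refreshed the next day. DMSO solutions were added over 2.5–40 µM with matched DMSO-only controls for 72 h. Cells were then TCA-fixed, stained with 0.4% SRB in 1% acetic acid, solubilized in 10 mM Tris pH 8 and read at 515 nm. Data were normalized to DMSO wells and expressed as mean ±SD.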

The test system of test [2] is Huh-7. Description: Induction of cell death in human HuH7 cells assessed as induction of intracytoplasmic vacuoles at cytotoxic IC50 level after 72 hrs by inverted light microscopy. The test is classed as functional, cell-based. Summed up:
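They were viewed under an inverted light microscope at 20× for death morphology, including intracytoplasmic vacuoles.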

Test [3] can be described thus: Induction of cell cycle arrest in human HuH7 cells assessed as accumulation at S phase at cytotoxic IC50 level after 48 hrs by propidium iodide staining based FACS method. The class given is functional, Huh-7. In short, it runs like this: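 Huh7 cells were seeded at 150,000–300,000 per 100-mm dish and left 24 h. […] Cells were stained with a propidium iodide-containing cell cycle reagent, and subG1, G0/G1, S and G2/M fractions were scored by flow cytometry.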

Test [4] concerns the target Mitogen-activated protein kinase 15 (Homo sapiens) (UniProt Q8TD08). Description: Inhibition of ERK8 (unknown origin) assessed as remaining enzyme activity at 10 uM by radioactive [33P]-ATP filter binding assay. Summed up: (§1)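 A single 10 µM concentration was tested across a 140-kinase panel. Activity was measured by a radioactive 33P-ATP filter-binding assay run at the International Center for Kinase Profiling, University of Dundee.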

Test [5] concerns the target Calcium/calmodulin-dependent protein kinase kinase 2 (Homo sapiens) (UniProt Q96RR4). Description: Inhibition of CAMKKB (unknown origin) assessed as remaining enzyme activity at 10 uM by radioactive [33P]-ATP filter binding assay. In short, it runs like this:
as §1

Test [6] addresses Death-associated protein kinase 1 (Homo sapiens) (UniProt P53355). Description: Inhibition of DAPK1 (unknown origin) assessed as remaining enzyme activity at 10 uM by radioactive [33P]-ATP filter binding assay. In short, it runs like this:
as §1

Test [7] has as its target Glycogen synthase kinase-3 beta (Homo sapiens) (UniProt P49841). Description: Inhibition of GSK3beta (unknown origin) assessed as remaining enzyme activity at 10 uM by radioactive [33P]-ATP filter binding assay.
In test [8] the target is Tyrosine-protein kinase ABL1 (Homo sapiens) (UniProt P00519). Description: Inhibition of ABL (unknown origin) assessed as remaining enzyme activity at 10 uM by radioactive [33P]-ATP filter binding assay. Summed up:
as §1

Test [9] has as its target Ephrin type-A receptor 4 (Homo sapiens) (UniProt P54764). Description: Inhibition of EPHA4 (unknown origin) assessed as remaining enzyme activity at 10 uM by radioactive [33P]-ATP filter binding assay. In short, it runs like this:
as §1

The target of test [10] is Ephrin type-B receptor 2 (Homo sapiens) (UniProt P29323). Description: Inhibition of EPHB2 (unknown origin) assessed as remaining enzyme activity at 10 uM by radioactive [33P]-ATP filter binding assay. In short, it runs like this: as §1
Test [11] concerns the target Serine/threonine-protein kinase PINK1, mitochondrial (Homo sapiens) (UniProt Q9BXM7). Description: Inhibition of PINK (unknown origin) assessed as remaining enzyme activity at 10 uM by radioactive [33P]-ATP filter binding assay.
For test [12], the target named is Maternal embryonic leucine zipper kinase (Homo sapiens) (UniProt Q14680). Description: Inhibition of MELK (unknown origin) assessed as remaining enzyme activity at 10 uM by radioactive [33P]-ATP filter binding assay.
Test [13] deals with Tau-tubulin kinase 1 (Homo sapiens) (UniProt Q5TCY1). Description: Inhibition of TTBK1 (unknown origin) assessed as remaining enzyme activity at 10 uM by radioactive [33P]-ATP filter binding assay.
The target in test [14] is Tau-tubulin kinase 2 (Homo sapiens) (UniProt Q6IQ55). Description: Inhibition of TTBK2 (unknown origin) assessed as remaining enzyme activity at 10 uM by radioactive [33P]-ATP filter binding assay.
The target in test [15] is Dual specificity tyrosine-phosphorylation-regulated kinase 3 (Homo sapiens) (UniProt O43781). Description: Inhibition of DYRK3 (unknown origin) assessed as remaining enzyme activity at 10 uM by radioactive [33P]-ATP filter binding assay. In short, it runs like this:
as §1

Test [16] addresses Inhibitor of nuclear factor kappa-B kinase subunit epsilon (Homo sapiens) (UniProt Q14164). Description: Inhibition of IKKepsilon (unknown origin) assessed as remaining enzyme activity at 10 uM by radioactive [33P]-ATP filter binding assay.
Test [17] deals with Homeodomain-interacting protein kinase 1 (Homo sapiens) (UniProt Q86Z02). Description: Inhibition of HIPK1 (unknown origin) assessed as remaining enzyme activity at 10 uM by radioactive [33P]-ATP filter binding assay.
In test [18] the target is Dual specificity protein kinase CLK2 (Homo sapiens) (UniProt P49760). Description: Inhibition of CLK2 (unknown origin) assessed as remaining enzyme activity at 10 uM by radioactive [33P]-ATP filter binding assay. Summed up: as §1
The target of test [19] is Serine/threonine-protein kinase PAK 4 (Homo sapiens) (UniProt O96013). Description: Inhibition of PAK4 (unknown origin) assessed as remaining enzyme activity at 10 uM by radioactive [33P]-ATP filter binding assay.
Test [20] deals with Interleukin-1 receptor-associated kinase 4 (Homo sapiens) (UniProt Q9NWZ3). Description: Inhibition of IRAK4 (unknown origin) assessed as remaining enzyme activity at 10 uM by radioactive [33P]-ATP filter binding assay.
Test [21] concerns the target Serine/threonine-protein kinase OSR1 (Homo sapiens) (UniProt O95747). Description: Inhibition of OSR1 (unknown origin) assessed as remaining enzyme activity at 10 uM by radioactive [33P]-ATP filter binding assay.
Test [22] addresses Serine/threonine-protein kinase WNK1 (Homo sapiens) (UniProt Q9H4A3). Description: Inhibition of WNK1 (unknown origin) assessed as remaining enzyme activity at 10 uM by radioactive [33P]-ATP filter binding assay.
Test [23] deals with Mitogen-activated protein kinase kinase kinase 7, TAK1 (Homo sapiens) (UniProt O43318). Description: Inhibition of TAK1 (unknown origin) assessed as remaining enzyme activity at 10 uM by radioactive [33P]-ATP filter binding assay.
Mitogen-activated protein kinase kinase kinase 7, TAK1 (Homo sapiens), sequence (O43318 whole entry, looked up): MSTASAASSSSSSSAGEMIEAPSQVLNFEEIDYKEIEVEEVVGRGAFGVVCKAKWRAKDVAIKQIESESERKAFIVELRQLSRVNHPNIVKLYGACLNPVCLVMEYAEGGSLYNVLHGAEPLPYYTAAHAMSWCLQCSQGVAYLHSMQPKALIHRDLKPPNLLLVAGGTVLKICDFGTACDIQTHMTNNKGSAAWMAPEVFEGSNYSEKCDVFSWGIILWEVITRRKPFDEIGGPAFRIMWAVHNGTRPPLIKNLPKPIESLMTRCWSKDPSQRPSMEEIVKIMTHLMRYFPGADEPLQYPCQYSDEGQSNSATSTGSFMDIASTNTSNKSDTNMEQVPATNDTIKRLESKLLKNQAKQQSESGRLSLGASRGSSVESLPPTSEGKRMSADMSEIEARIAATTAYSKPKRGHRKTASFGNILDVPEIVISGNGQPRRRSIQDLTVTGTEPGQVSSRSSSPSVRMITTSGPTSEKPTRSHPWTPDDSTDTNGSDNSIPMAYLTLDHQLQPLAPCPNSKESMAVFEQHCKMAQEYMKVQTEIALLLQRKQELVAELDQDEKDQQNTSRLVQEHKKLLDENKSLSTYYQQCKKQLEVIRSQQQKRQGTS

Tau-tubulin kinase 1 (Homo sapiens), sequence (Q5TCY1 whole entry): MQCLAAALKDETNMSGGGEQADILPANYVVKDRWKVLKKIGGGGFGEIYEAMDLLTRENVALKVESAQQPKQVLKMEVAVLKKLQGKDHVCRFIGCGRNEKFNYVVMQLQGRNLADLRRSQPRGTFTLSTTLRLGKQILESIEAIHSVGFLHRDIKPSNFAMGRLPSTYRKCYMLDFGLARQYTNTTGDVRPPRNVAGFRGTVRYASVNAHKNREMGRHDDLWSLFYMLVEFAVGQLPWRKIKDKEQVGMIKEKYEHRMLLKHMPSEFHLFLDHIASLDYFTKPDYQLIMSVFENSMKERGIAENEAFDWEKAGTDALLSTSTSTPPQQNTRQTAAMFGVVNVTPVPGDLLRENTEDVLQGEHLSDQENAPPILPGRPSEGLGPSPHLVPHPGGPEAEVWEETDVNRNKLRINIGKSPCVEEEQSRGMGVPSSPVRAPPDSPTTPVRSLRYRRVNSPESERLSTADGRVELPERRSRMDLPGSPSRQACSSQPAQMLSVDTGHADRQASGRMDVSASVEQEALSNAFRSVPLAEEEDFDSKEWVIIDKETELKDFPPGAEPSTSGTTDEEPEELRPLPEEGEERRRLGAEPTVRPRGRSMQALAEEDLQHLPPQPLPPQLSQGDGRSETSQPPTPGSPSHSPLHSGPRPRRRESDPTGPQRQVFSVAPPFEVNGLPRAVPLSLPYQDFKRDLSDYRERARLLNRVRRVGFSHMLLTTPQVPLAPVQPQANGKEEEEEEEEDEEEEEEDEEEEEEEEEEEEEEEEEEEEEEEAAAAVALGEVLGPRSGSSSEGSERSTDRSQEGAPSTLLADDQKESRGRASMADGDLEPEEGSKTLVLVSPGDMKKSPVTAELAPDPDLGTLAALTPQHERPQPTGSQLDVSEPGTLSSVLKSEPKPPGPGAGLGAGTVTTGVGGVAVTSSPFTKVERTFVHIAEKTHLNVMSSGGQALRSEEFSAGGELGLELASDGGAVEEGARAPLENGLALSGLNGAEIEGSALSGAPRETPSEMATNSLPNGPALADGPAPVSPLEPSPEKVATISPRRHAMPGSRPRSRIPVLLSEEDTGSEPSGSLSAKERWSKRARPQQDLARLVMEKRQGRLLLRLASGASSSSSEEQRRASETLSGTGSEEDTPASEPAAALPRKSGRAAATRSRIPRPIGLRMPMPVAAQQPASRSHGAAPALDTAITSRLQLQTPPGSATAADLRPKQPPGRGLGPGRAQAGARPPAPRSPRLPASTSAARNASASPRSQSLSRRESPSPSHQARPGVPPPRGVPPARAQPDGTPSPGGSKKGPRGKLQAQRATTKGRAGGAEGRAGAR
Tau-tubulin kinase 2 (Homo sapiens), sequence (Q6IQ55 whole entry): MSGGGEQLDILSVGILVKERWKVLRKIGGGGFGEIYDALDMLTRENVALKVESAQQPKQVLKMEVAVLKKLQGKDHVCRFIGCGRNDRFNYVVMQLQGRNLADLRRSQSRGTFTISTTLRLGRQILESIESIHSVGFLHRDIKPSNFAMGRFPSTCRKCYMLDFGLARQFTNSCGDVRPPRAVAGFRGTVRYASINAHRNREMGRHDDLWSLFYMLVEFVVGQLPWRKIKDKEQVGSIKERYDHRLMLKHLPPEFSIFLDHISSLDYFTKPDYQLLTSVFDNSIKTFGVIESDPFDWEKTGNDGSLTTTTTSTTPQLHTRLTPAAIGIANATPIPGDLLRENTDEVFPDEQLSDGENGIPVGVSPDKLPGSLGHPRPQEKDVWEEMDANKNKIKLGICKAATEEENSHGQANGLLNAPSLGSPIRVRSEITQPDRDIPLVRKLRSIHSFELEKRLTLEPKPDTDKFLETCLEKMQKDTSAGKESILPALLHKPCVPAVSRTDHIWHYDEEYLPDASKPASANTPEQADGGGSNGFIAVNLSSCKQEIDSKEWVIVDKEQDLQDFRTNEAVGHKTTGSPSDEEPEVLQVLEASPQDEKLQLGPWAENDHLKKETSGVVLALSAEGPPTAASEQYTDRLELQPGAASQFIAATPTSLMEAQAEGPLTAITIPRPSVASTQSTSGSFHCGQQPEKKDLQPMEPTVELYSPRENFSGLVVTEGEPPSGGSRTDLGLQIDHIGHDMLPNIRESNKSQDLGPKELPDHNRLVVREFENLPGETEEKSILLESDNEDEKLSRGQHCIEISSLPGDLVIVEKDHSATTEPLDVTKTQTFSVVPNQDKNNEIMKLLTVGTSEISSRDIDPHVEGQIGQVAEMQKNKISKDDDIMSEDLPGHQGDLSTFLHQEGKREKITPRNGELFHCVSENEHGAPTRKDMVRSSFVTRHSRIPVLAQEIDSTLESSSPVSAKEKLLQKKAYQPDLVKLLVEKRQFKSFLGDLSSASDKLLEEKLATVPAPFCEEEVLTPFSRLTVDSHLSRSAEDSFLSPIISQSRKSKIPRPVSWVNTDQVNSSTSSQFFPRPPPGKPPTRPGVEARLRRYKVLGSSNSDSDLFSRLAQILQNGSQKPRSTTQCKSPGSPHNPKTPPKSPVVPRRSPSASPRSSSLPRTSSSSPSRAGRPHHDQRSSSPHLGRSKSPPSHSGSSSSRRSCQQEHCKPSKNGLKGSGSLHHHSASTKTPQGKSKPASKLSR
Dual specificity tyrosine-phosphorylation-regulated kinase 3 (Homo sapiens), sequence (O43781 whole entry): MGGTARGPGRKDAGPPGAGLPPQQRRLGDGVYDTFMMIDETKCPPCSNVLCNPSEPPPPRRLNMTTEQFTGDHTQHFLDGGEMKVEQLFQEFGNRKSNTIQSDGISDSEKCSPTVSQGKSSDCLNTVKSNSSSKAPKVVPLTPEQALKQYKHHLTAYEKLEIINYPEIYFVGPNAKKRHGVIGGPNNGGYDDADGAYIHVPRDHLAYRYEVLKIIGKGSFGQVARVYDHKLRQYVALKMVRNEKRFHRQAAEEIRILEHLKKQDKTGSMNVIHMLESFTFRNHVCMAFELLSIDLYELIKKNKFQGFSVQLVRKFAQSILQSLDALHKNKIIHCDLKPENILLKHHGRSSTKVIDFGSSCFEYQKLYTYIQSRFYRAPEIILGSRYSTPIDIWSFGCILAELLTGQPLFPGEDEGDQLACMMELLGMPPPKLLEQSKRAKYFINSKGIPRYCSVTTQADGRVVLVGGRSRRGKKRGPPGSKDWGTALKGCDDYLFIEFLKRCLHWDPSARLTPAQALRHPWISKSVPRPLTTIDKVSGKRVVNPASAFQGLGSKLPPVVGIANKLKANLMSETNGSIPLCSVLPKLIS
Serine/threonine-protein kinase PAK 4 (Homo sapiens), sequence (O96013 whole entry, looked up): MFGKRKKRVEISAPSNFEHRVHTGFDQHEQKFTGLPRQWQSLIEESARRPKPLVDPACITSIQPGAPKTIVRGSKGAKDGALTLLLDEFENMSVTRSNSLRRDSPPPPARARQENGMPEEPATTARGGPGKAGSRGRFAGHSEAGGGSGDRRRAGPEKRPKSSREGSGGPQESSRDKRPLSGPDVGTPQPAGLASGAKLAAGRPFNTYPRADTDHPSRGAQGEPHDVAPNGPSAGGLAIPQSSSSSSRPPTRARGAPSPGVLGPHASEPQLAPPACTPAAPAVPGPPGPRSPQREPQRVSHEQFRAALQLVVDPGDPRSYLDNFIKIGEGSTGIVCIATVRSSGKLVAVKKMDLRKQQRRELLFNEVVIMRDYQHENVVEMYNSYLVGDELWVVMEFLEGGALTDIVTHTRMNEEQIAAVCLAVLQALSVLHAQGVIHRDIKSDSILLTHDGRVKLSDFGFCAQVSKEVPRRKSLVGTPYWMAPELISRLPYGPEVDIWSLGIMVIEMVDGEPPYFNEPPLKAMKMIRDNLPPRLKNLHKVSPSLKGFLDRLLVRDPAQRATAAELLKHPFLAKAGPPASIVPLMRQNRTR
Interleukin-1 receptor-associated kinase 4 (Homo sapiens), sequence (Q9NWZ3 whole entry): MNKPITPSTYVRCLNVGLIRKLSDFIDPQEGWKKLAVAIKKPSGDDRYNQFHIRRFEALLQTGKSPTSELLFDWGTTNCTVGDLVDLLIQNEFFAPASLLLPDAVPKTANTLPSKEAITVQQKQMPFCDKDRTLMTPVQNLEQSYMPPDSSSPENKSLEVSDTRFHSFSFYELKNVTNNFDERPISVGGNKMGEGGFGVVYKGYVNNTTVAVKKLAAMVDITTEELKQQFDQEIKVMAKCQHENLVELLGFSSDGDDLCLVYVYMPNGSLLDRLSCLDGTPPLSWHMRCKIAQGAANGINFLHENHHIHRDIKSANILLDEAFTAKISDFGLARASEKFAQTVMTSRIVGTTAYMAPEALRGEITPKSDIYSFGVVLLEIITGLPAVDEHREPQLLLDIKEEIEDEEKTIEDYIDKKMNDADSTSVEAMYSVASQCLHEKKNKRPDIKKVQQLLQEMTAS

In [1], `Cc1ccc(-c2cc(C(=O)Nc3ccnc(Cl)c3)nn2-c2ccc3ccccc3n2)cc1` showed an IC50 of 3.3 µM. Also, the result in test [2] was Active. The Activity stood at 10.3% in test [3]; 106% in [4]; 85% in [5]; 112% in [6]; 103% in test [7]; 84% in [8]. In addition, the Activity in [9] was determined as 125%; in [10], 114%; in test [11], 114%; in test [12] it was 98%; in test [13], 104%; in [14], 101%. Moreover, the Activity was 86% in test [15]; 112% in [16]; 98% in test [17]; 83% in test [18]; 105% in test [19]; 90% in test [20]. Besides, the Activity in test [21] is 111%; in [22], 106%; in test [23], 91%.
